test: Toxicity liver stage against HepG2, at 10uM; assay type: cell-based; set-up: test concentration 10 uM, cell line HepG2-A16-CD81EGFP; settings: human, HepG2-A16-CD81EGFP cells; read-out: INHIBITION
Method in brief: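 Uninfected HepG2-A16-CD81EGFP cells, 3 × 10^3 per well, 1536-well, plated on prespotted compound at 10 μM final, parasite-free screening media added to match infected plates; puromycin 10 μM positive, DMSO 0.5% negative; run in parallel with 48 h PbLuc assay at 37 °C, 5% CO2; viability by CellTiter-Glo luminescence, normalized to controls.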

Row | SMILES | cytotoxicity at 10 µM [%]
1 | O=C(NC1CC1)[C@@H]1CCO[C@@H]2CCN(Cc3ccco3)C[C@H]21 | -86.6
2 | CC(C)Nc1ncnc2c1CCN(C(=O)CC1CCCC1)CC2 | -81.5
3 | CC(=O)N1CC[C@H]2OCC[C@@H](C(=O)NCc3ccco3)[C@@H]2C1 | -77.4
4 | CC(C)c1cc(C2CCCN2C(=O)CN2C(=O)OC(C)(C)C2=O)no1 (stereo unspecified) | -7.71
5 | Cc1cccc(CC(=O)N2CCCC(N(C)CCCN(C)C)C2)c1 (stereo unspecified) | -0.655
6 | COc1cc(CN2CCCC(Nc3cccc(F)c3)C2)cc(Cl)c1O (stereo unspecified) | -0.476
7 | CC(CO)CN(Cc1ccccc1)Cc1cnc2ccccc2n1 (stereo unspecified) | 6.6
8 | COc1cc(C)cc(C(C(=O)O)N(C)Cc2ccon2)c1OC (stereo unspecified) | -3.41
9 | COc1ccc(F)c(-c2nccn2CCN2CCCC2)c1 | -11.8
10 | Cc1ccccc1N1CCN(C(=O)Cc2ccc3c(c2)OCO3)CC1=O | 6.17
11 | CCCc1nc(C(=O)N2CCN(S(=O)(=O)CC)CC2)cs1 | -14.5
12 | CCN1C[C@@H](C(=O)O)[C@H](c2cccc(OC)c2)C1 | -19
13 | COc1ncc(CN2CCC3(CCCN(CC4CCC4)C3)C2)cn1 (stereo unspecified) | -1.95
14 | c1cn(CCn2cnnc2)c(-c2cc3n(n2)CCCNC3)n1 | -0.309
15 | CCC[C@H]1CN(C2CCOCC2)C[C@@H]1NC(=O)CCn1ccnc1C | 5.78
16 | CC(c1nccs1)N(C)C(=O)c1cc(CN(C)Cc2ccccc2)on1 (stereo unspecified) | 12.2
17 | Cc1nc2c(c(NCC(c3cccnc3)N3CCOCC3)n1)CCNC2 (stereo unspecified) | -11.1
18 | CSCCC1c2nc[nH]c2CCN1Cc1[nH]c2ccc(F)cc2c1C (stereo unspecified) | -5.65
19 | COCCN(Cc1ccccn1)C(=O)C1CCCCCN1C (stereo unspecified) | 6.32

Row | SMILES | cytotoxicity at 10 µM [%]
20 | Cc1cc2[nH]cc(C(=O)N3CCCCC3c3ccc(F)cc3)c(=O)n2n1 (stereo unspecified) | 4.19
21 | CCc1cnc(N2CCCC(CCC(N)=O)C2)nc1 (stereo unspecified) | 2.25
22 | CCc1nnc(CN2CCC3(CC2)Nc2ccccc2NC3=O)o1 | -6.96
23 | Cc1ccc2c(c1)OC(C)(C)CC2NC(=O)C1CCN(C)CC1 (stereo unspecified) | -1.71
24 | CN(Cc1ccc(-n2cncn2)cc1)Cc1ncc[nH]1 | 4.67
25 | COCCN1CCC2(CCC1=O)CN(C1CCOCC1)CCN2C (stereo unspecified) | 0.0227
26 | CCN(Cc1noc(C)n1)C(=O)CC1C(=O)NCCN1CC(C)(C)C (stereo unspecified) | 2.78
27 | Cn1nccc1C(=O)N1CCC(n2cc(-c3ccsc3)nn2)CC1 | -3.44
28 | O=C(c1ccsc1)N1C[C@@H](CN2CCCC2)[C@@H](CO)C1 | 15.2
29 | COc1ccccc1OCc1cc(C(=O)N2CC=CC2C(C)C)n[nH]1 (stereo unspecified) | -2.72
30 | Cc1cccc(CN2CCc3c(nc(N4CCCCC4C)[nH]c3=O)C2)n1 (stereo unspecified) | -0.336
31 | Cc1cc(C(=O)N2CCCC(C)C2)ccc1NCc1nc(C(C)C)no1 (stereo unspecified) | -9.84
32 | CNC(=O)c1ccc(C(=O)N2CCCC(n3ccnc3)C2)cn1 (stereo unspecified) | -8.89
33 | CCCOCC(=O)NS(=O)(=O)c1ccc2c(c1)OCCO2 | -6.46
34 | CSc1nccn1-c1cccc(C(=O)NCC(F)(F)F)c1 | -0.312
35 | CCOC(=O)c1sc2ccsc2c1CNC(=O)C(C)OC (stereo unspecified) | -4.07
36 | Cc1noc(Cl)c1CC(=O)N1CCC(Nc2cccnn2)CC1 | -4.72
37 | CCn1cc(NC(=O)C2CCN(Cc3noc(C4CC4)n3)CC2)cn1 | -1.41
38 | CCc1noc(CN2CCCC(Cn3nc(C)nc3C)C2)n1 (stereo unspecified) | -6.31

Row | SMILES | cytotoxicity at 10 µM [%]
39 | CCC(C)(C)NC(=O)CN(C)C(c1cccc(F)c1)c1ccccn1 (stereo unspecified) | -3.15
40 | CC(=O)NCCc1ccc(C(=O)N2CCCC2c2cnn(C)c2)cc1 (stereo unspecified) | -4.74
41 | Cc1nc(-c2ccccc2)sc1C(=O)NCCNc1ncccn1 | 0.273
42 | COCCCNC(=O)CN(C)C(=O)c1cc(C)sc1C | -2.58
43 | NC(=O)c1csc(C(=O)N2CCCCC2Cn2cccn2)c1 (stereo unspecified) | -3.56
44 | Cn1cc([C@@H]2CN(S(=O)(=O)c3ccccc3F)C[C@H]2N)c2ccncc21 | 6.13
45 | CC(=O)NC1CCN(c2cnc(C3CCNCC3)cn2)CC1 | 8
46 | CN(C)CCN(Cc1ccccn1)Cc1ccnn1C1CCCCO1 (stereo unspecified) | 1.6
47 | CN1CCC2(CC1)CN(C(=O)c1cnccn1)Cc1ccccc12 | -82.2
48 | Cc1nc(CO[C@H]2CN(Cc3cccs3)[C@@H]3COC[C@H]23)cs1 | -2.19
49 | CCc1nc2ccccc2c(=O)n1CC1(O)CCN(C(=O)C2CC2)CC1 | -18.3
50 | Cc1cnc(N2CC[C@@H]3O[C@@H](COCC(=O)N(C)C)CC[C@@H]32)nc1 | 0.0508
51 | CN1CCN(CCO)C(=O)C12CCN(Cc1ccsc1)CC2 | 3.66
52 | CN1CCCc2cc(-c3cncn3CC(=O)NC(C)(C)C)ccc21 | -28.9
53 | CCn1ncc2c1CN(C(=O)Cc1ccccn1)CC2COC (stereo unspecified) | -70.7
54 | Cc1oncc1C(=O)N1CC[C@H]2[C@@H]1CCC(=O)N2c1cccnc1 | -76.3
55 | O=S(=O)(C1CC1)N1CC[C@]2(C[C@@H](Oc3ncccc3F)CO2)C1 | -74.1
56 | Cc1cc(C(=O)N2C[C@@H]3CC[C@H]2CN(C)C3)ccc1Cl | -8.23

Source: ChEMBL document CHEMBL4513216, “Probing the Open Global Health Chemical Diversity Library for Multistage-Active Starting Points for Next-Generation Antimalarials” (ACS Infect Dis, 2020)
